The text below walks through data of ChEMBL document CHEMBL1799991, “Discovery of a novel class of 2-aminopyrimidines as CDK1 and CDK2 inhibitors” (Bioorg Med Chem Lett, 2011).

Assay [1] concerns the target Cyclin-dependent kinase 1 (Homo sapiens, UniProt P06493). Nature of the assay: Inhibition of CDK1 in presence of 100 uM ATP.
A further assay deals with A549. As to the kind of experiment: Cytotoxicity against human A549 cells after 48 hrs. Type of assay: functional. The conditions noted are these: A549, 48 h. In a few lines: (§1)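 Exponentially growing cells exposed to test compounds at various concentrations for 48 h, then cell numbers counted; GI50 taken as the concentration giving 50% growth inhibition. Values are means of three experiments.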

The subject of the next assay is EJ. As to the kind of experiment: Cytotoxicity against human EJ cells after 48 hrs. Type of assay: functional. Summed up: as §1
In assay [2] the target is Cyclin-dependent kinase 2 (Homo sapiens, UniProt P24941). As to the kind of experiment: Inhibition of CDK2 in presence of 100 uM ATP.
Another assay deals with HCT-116. As to the kind of experiment: Cytotoxicity against human HCT116 cells after 48 hrs. Type of assay: functional. Conditions: HCT-116, 48 h. In a few lines: as §1

Cyclin-dependent kinase 1, sequence (P06493 whole entry): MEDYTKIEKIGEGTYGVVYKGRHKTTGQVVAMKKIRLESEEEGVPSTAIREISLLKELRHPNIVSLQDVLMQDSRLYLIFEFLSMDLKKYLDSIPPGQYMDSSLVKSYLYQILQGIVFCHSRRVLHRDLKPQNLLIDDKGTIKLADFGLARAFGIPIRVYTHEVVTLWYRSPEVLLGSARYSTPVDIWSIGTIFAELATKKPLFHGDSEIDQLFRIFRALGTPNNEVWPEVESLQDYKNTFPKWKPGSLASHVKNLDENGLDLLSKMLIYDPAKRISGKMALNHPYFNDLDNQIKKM

In the case of `Nc1nc(NC2CCCC2)cc(-c2cc(N3C[C@H](O)[C@@H](O)C3)ccc2O)n1`, the results for the IC50 in assay [1] and in assay [2] were 19 nM and 15 nM, respectively. The GI50 with A549 was found to be 7000 nM; in the assay with EJ, 4500 nM; in the assay on HCT-116, 3000 nM.

For the molecule `Nc1nc(-c2cc(N3C[C@H](O)[C@@H](O)C3)ccc2O)cc(C2CCCC2)n1`, the IC50 in assay [1] turned out to be 23 nM; in assay [2] it was 42 nM. The GI50 in the assay with A549 was 2000 nM; in the assay on EJ, 900 nM; in the assay with HCT-116 it was 400 nM.

As for `Nc1nc(-c2cc(N3C[C@H](O)[C@@H](O)C3)ccc2O)cc(C2CCNCC2)n1`, the IC50 in assay [1] is 340 nM; in assay [2], 200 nM. This molecule also came in with a GI50 in the assay on HCT-116 of over 10000 nM.

For the molecule `Nc1nccc(-c2cc(N3CCOCC3)ccc2O)n1`, the values for the IC50 in assay [1] and in assay [2] were 2240 nM and 790 nM, respectively.

With `CCCCCCc1cc(-c2cc(N3C[C@H](O)[C@@H](O)C3)ccc2O)nc(N)n1`, the IC50 in assay [1] amounted to 260 nM; in assay [2], 450 nM. The GI50 with A549 was found to be 700 nM; in the assay on EJ, 800 nM; in the assay with HCT-116 it was 500 nM.

On to `Nc1nc(-c2cc(N3C[C@H](O)[C@@H](O)C3)ccc2O)cc(C2CCCNC2)n1` (stereo partly drawn), for which the IC50 in assay [1] was determined as 220 nM; in assay [2], 360 nM. The GI50 in the assay with A549, in the assay with EJ and in the assay with HCT-116 was over 10000 nM in each case.

Regarding `Nc1nccc(-c2cc(N3CCCCC3)ccc2O)n1`, the IC50 in assay [1] and in assay [2] was over 10000 nM each time.

In the case of `CCc1cc(-c2cc(N3C[C@H](O)[C@@H](O)C3)ccc2O)nc(N)n1`, the figures for the IC50 in assay [1] and in assay [2] were 31 nM and 50 nM, respectively. Moreover, the results for the GI50 in the assay with A549, with EJ and with HCT-116 were 3000 nM, 1500 nM and 1000 nM, respectively.

In the case of `Nc1nccc(-c2cc(N3CCC(=O)CC3)ccc2O)n1`, the IC50 in assay [1] and in assay [2] was over 10000 nM throughout.

Turning to `Nc1nc(-c2cc(N3C[C@H](O)[C@@H](O)C3)ccc2O)cc(C2CC2)n1`, the IC50 in assay [1] and in assay [2] was over 10000 nM throughout.

On to `CN(C)c1cc(-c2cc(N3C[C@H](O)[C@@H](O)C3)ccc2O)nc(N)n1`, for which the IC50 in assay [1] is 280 nM; in assay [2] it was 250 nM. The molecule further yielded a GI50 in the assay with HCT-116 of over 10000 nM.

Take `Cc1cc(-c2cc(N3C[C@H](O)[C@@H](O)C3)ccc2O)nc(N)n1`: the values for the IC50 in assay [1] and in assay [2] were 20 nM and 42 nM, respectively. Also, the GI50 stood at 2000 nM in the assay on A549, 900 nM with EJ and 400 nM in the assay with HCT-116.

As for `Nc1nccc(-c2cc(N3CCC(O)C3)ccc2O)n1` (stereo not drawn), the IC50 in assay [1] is 2990 nM; in assay [2], 2110 nM.

For the molecule `Nc1nc(-c2cc(N3C[C@H](O)[C@@H](O)C3)ccc2O)cc(C2CCCCCC2)n1`, the IC50 in assay [1] amounted to 31 nM; in assay [2], 90 nM. Moreover, the GI50 is 600 nM with A549, 700 nM in the assay on EJ and 300 nM in the assay on HCT-116.

For `Nc1nc(-c2cc(N3C[C@H](O)[C@@H](O)C3)ccc2O)cc(N2CCOCC2)n1`, the IC50 in assay [1] was 1000 nM; in assay [2], 940 nM. Besides, the GI50 in the assay with HCT-116 was over 10000 nM.

`Nc1nccc(-c2cc(N3C[C@H](O)[C@@H](O)C3)ccc2O)n1`: the IC50 turned out to be 15 nM in assay [1] and 21 nM in assay [2]. Further, the figures for the GI50 in the assay on A549, in the assay on EJ and with HCT-116 were 5500 nM, 4000 nM and 2500 nM, respectively.

As to `Nc1nc(NC2CCCCC2)cc(-c2cc(N3C[C@H](O)[C@@H](O)C3)ccc2O)n1`, the IC50 in assay [1] amounted to 20 nM; in assay [2] it was 60 nM. Moreover, the GI50 in the assay with A549 came to 1500 nM; in the assay on EJ, 2000 nM; in the assay on HCT-116 it was 900 nM.

For the molecule `CN1CCN(c2cc(-c3cc(N4C[C@H](O)[C@@H](O)C4)ccc3O)nc(N)n2)CC1`, the IC50 in assay [1] is 420 nM; in assay [2], 300 nM. The molecule further returned a GI50 with HCT-116 of over 10000 nM.

Regarding `CC(C)c1cc(-c2cc(N3C[C@H](O)[C@@H](O)C3)ccc2O)nc(N)n1`, the IC50 in assay [1] was 94 nM. Also, the GI50 worked out at 1800 nM in the assay with A549, 1500 nM in the assay on EJ and 900 nM in the assay on HCT-116.

As to `Nc1nc(NCCN2CCOCC2)cc(-c2cc(N3C[C@H](O)[C@@H](O)C3)ccc2O)n1`, the IC50 in assay [1] was determined as 790 nM; in assay [2], 450 nM. The GI50 with HCT-116 is over 10000 nM.

For `Nc1nccc(-c2cc(N3CCC(O)CC3)ccc2O)n1`, the IC50 in assay [1] came to 10000 nM; in assay [2] it was 3760 nM.

For `Nc1nc(-c2cc(N3C[C@H](O)[C@@H](O)C3)ccc2O)cc(C2CCCCC2)n1`, the IC50 in assay [1] turned out to be 45 nM; in assay [2] it was 52 nM. The results for the GI50 in the assay on A549, with EJ and in the assay on HCT-116 were 1200 nM, 1200 nM and 800 nM, respectively.

For the molecule `Nc1nccc(-c2cc(N3CCS(=O)(=O)CC3)ccc2O)n1`, the IC50 stood at 7500 nM in assay [1] and 3980 nM in assay [2].

Usually IC50 stands for the concentration that inhibits the measured activity by half. The term GI50 denotes the concentration giving 50% growth inhibition.
